ChEMBL document CHEMBL4052620, “Design and synthesis of sulfonamide-substituted diphenylpyrimidines (SFA-DPPYs) as potent Bruton's tyrosine kinase (BTK) inhibitors with improved activity toward B-cell lymphoblastic leukemia” (Eur J Med Chem, 2017)
Activity calls are given as the source filed them. The calls are words filed in the database; no cut-off is given here.

How the values were obtained:
[1] = target: Tyrosine-protein kinase BTK (Homo sapiens, UniProt Q06187); assay: Inhibition of human recombinant full-length N-terminal His-tagged BTK expressed in baculovirus infected Sf9 insect cells after 60 mins by ADP-Glo kinase assay
Ramos [2] = assay: Antiproliferative activity against human Ramos cells over expressing BTK after 48 hrs by CCK-8 assay; type: functional, cell-based
Procedure, shortened: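 Cells seeded at 3,000–5,000 per well in RPMI1640 with 10% FBS, held one day at 37 °C and 5% CO₂, then exposed to compound for 48 h. Concentrations ran 1.25 to 40 µM, five replicates per concentration. Read-out is CCK-8 absorbance at 450 nm. IC50 comes from five-point dose-response curves, as the mean of at least three separate experiments.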

Raji = assay: Antiproliferative activity against human Raji cells over expressing BTK after 48 hrs by CCK-8 assay; type: functional, cell-based
Procedure, shortened: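 Cells seeded at 3,000–5,000 per well in RPMI1640 with 10% FBS, held one day at 37 °C and 5% CO₂, then exposed to compound for 48 h. Read-out is CCK-8 absorbance at 450 nm. IC50 comes from five-point dose-response curves, as the mean of at least three separate experiments.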

Ramos [3] = assay: Induction of apoptosis in human Ramos cells assessed as necrotic cells at 1 uM after 48 hrs by annexin V-FITC/propidium iodide staining-based flow cytometric analysis (reference value: 0.2%); type: functional
Ramos [4] = assay: Induction of apoptosis in human Ramos cells assessed as viable cells at 5 uM after 48 hrs by annexin V-FITC/propidium iodide staining-based flow cytometric analysis relative to control; type: functional; conditions: read-out: Activity
Ramos [5] = assay: Induction of apoptosis in human Ramos cells assessed as late apoptotic cells at 5 uM after 48 hrs by annexin V-FITC/propidium iodide staining-based flow cytometric analysis relative to control; type: functional
PBMC [6] = assay: Cytotoxicity against human PBMC at 5 to 10 uM after 24 hrs by acridine orange/propidium iodide staining-based fluorescent microscopic analysis; type: cell-based
Procedure, shortened: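 PBMC were isolated from venous blood of a healthy adult on Lymphoprep (density 1.077 g/ml), washed in PBS and seeded at about 2.5 × 10⁵ cells/well. Cells were treated at 5, 10 or 20 µM, five replicates, for 24 h at 37 °C in RPMI1640 with 10% FBS. Staining was AO/PI, 1.0 µg/mL each, for 10 min at room temperature. Live cells were counted under a fluorescence microscope with a counting chamber.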

Ramos [7] = assay: Induction of apoptosis in human Ramos cells assessed as necrotic cells at 5 uM after 48 hrs by annexin V-FITC/propidium iodide staining-based flow cytometric analysis (reference value: 0.2%); type: functional
Ramos [8] = assay: Induction of apoptosis in human Ramos cells assessed as early apoptotic cells at 1 uM after 48 hrs by annexin V-FITC/propidium iodide staining-based flow cytometric analysis relative to control; type: functional
Ramos [9] = assay: Induction of apoptosis in human Ramos cells assessed as late apoptotic cells at 1 uM after 48 hrs by annexin V-FITC/propidium iodide staining-based flow cytometric analysis relative to control; type: functional
Ramos [10] = assay: Antiproliferative activity against human Ramos cells over expressing BTK at 10 uM after 72 hrs by CCK-8 assay; type: functional, cell-based
Procedure, shortened: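 Ramos cells in RPMI-1640 with 10% FBS at 37 °C and 5% CO₂ were treated at 5, 10 or 20 µM for 24, 48 and 72 h. Viability was read by CCK-8 against an untreated control.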

Ramos [11] = assay: Induction of apoptosis in human Ramos cells assessed as viable cells at 1 uM after 48 hrs by annexin V-FITC/propidium iodide staining-based flow cytometric analysis relative to control; type: functional; conditions: read-out: Activity
Ramos [12] = assay: Induction of apoptosis in human Ramos cells assessed as early apoptotic cells at 5 uM after 48 hrs by annexin V-FITC/propidium iodide staining-based flow cytometric analysis relative to control; type: functional
Ramos [13] = assay: Induction of apoptosis in human Ramos cells assessed as early apoptotic cells at 10 uM after 48 hrs by annexin V-FITC/propidium iodide staining-based flow cytometric analysis relative to control; type: functional
Procedure, shortened: (§1)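 Ramos cells at 3 to 5 × 10⁵ cells/well were exposed for 48 h in medium with 5% FBS, with DMSO as solvent control. Cells were then fixed in ethanol at 4 °C, stained with Annexin V-FITC/propidium iodide and analysed by flow cytometry. One representative experiment is shown.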

Ramos [14] = assay: Induction of apoptosis in human Ramos cells assessed as viable cells at 10 uM after 48 hrs by annexin V-FITC/propidium iodide staining-based flow cytometric analysis relative to control; type: functional; conditions: read-out: Activity; procedure, shortened: as §1
Ramos [15] = assay: Induction of apoptosis in human Ramos cells assessed as late apoptotic cells at 10 uM after 48 hrs by annexin V-FITC/propidium iodide staining-based flow cytometric analysis relative to control; type: functional; procedure, shortened: as §1
Ramos [16] = assay: Induction of apoptosis in human Ramos cells assessed as necrotic cells at 10 uM after 48 hrs by annexin V-FITC/propidium iodide staining-based flow cytometric analysis (reference value: 0.2%); type: functional; procedure, shortened: as §1
PBMC [17] = assay: Cytotoxicity against human PBMC at 5 to 10 uM after 24 hrs by acridine orange/propidium iodide staining-based fluorescent microscopic analysis relative to control; type: cell-based
Procedure, shortened: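 PBMC isolated on Lymphoprep (density 1.077 g/ml) from venous blood of one healthy adult, seeded about 2.5 × 10⁵ cells/well in RPMI1640 with 10% FBS. Treated at 5, 10 or 20 µM for 24 h at 37 °C, 5% CO₂, five replicates per concentration. Stained with AO/PI (1.0 µg/mL each, in PBS) for 10 min at room temperature. Live cells counted by fluorescence microscopy and counting chamber.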

Tyrosine-protein kinase BTK, sequence (Q06187 whole entry): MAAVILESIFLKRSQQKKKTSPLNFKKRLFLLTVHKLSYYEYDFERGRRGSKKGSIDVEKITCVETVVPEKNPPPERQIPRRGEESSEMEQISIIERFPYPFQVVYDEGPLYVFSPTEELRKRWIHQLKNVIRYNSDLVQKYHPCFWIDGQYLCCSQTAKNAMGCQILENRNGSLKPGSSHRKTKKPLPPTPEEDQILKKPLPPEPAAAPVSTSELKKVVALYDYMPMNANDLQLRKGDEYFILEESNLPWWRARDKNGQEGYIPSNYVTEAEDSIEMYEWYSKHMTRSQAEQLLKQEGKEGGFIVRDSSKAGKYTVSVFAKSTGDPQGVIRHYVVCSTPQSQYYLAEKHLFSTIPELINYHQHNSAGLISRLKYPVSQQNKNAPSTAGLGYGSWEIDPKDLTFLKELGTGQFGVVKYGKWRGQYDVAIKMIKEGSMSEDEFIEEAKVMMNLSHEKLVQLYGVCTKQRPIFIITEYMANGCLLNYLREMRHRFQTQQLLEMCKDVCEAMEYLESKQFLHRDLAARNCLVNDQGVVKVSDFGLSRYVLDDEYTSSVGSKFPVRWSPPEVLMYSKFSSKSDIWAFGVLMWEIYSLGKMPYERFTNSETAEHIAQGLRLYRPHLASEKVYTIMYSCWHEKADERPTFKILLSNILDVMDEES

Row | Compound | IC50 [1] | IC50 (Ramos [2]) | IC50 (Raji) | other results
1 | C=CC(=O)Nc1cccc(Nc2nc(Nc3ccc(NS(=O)(=O)c4ccc(C)cc4)c(OC)c3)ncc2[N+](=O)[O-])c1 | > 0.1 µM | > 40 µM | 34.1 µM | 
2 | C=CC(=O)Nc1cccc(Oc2nc(Nc3ccc(NS(=O)(=O)c4ccc(OC)cc4)cc3)ncc2Cl)c1 | 0.00042 µM | > 40 µM | 40.9 µM | 
3 | C=CC(=O)Nc1cccc(Nc2nc(Nc3ccc(NS(=O)(=O)c4ccc(C)cc4)c(C)c3)ncc2[N+](=O)[O-])c1 | 0.0486 µM | 38 µM | 14.2 µM | 
4 | C=CC(=O)Nc1cccc(Nc2nc(Nc3ccc(NS(=O)(=O)c4ccc(F)cc4)c(C)c3)ncc2[N+](=O)[O-])c1 | 0.0854 µM | > 40 µM | 22.4 µM | 
5 | C=CC(=O)Nc1cccc(Nc2nc(Nc3ccc(NS(=O)(=O)c4ccc(C)cc4)cc3)ncc2Cl)c1 | 0.0585 µM | > 40 µM | 17.4 µM | 
6 | C=CC(=O)Nc1cccc(Nc2nc(Nc3ccc(NS(=O)(=O)c4ccc(OC)cc4)cc3)ncc2F)c1 | 0.00092 µM | > 40 µM | 36.9 µM | 
7 | C=CC(=O)Nc1cccc(Nc2nc(Nc3ccc(NS(=O)(=O)c4ccc(OC)cc4)cc3)ncc2Cl)c1 | 0.00914 µM | 18.8 µM | 15.5 µM | 
8 | C=CC(=O)Nc1cccc(Nc2nc(Nc3ccc(NS(=O)(=O)c4ccc(F)cc4)c(OC)c3)ncc2Cl)c1 | 0.00118 µM | 6.49 µM | 13.2 µM | Activity (Ramos [3]): 17%; viability at 5 µM (Ramos [4]): 25%; Activity (Ramos [5]): 54.6%; Activity (PBMC [6]): Non-Toxic; Activity (Ramos [7]): 13.2%; Activity (Ramos [8]): 23.3%; Activity (Ramos [9]): 4.3%; Activity (Ramos [10]): Active; viability at 1 µM (Ramos [11]): 55.4%; Activity (Ramos [12]): 7.2%
9 | C=CC(=O)Nc1cccc(Nc2nc(Nc3ccc(OCCOC)cc3)ncc2F)c1 [SPEBRUTINIB] |  | 18.8 µM |  | Activity (Ramos [13]): 27.7%; viability at 10 µM (Ramos [14]): 50.9%; Activity (Ramos [15]): 5.9%; Activity (Ramos [16]): 15.6%
10 | C=CC(=O)N1CCC[C@@H](n2nc(-c3ccc(Oc4ccccc4)cc3)c3c(N)ncnc32)C1 [IBRUTINIB] |  | 5.88 µM |  | Activity (Ramos [13]): 37.6%; Activity (PBMC [17]): 50%; viability at 10 µM (Ramos [14]): 40.2%; Activity (Ramos [15]): 7.5%; Activity (Ramos [16]): 14.7%
11 | C=CC(=O)Nc1cccc(Oc2nc(Nc3ccc(NS(=O)(=O)c4ccc(C)cc4)c(C)c3)ncc2Cl)c1 | 0.00105 µM | 7.23 µM | 18.7 µM | 
12 | C=CC(=O)Nc1cccc(Nc2nc(Nc3ccc(NS(=O)(=O)c4ccc(F)cc4)c(C)c3)ncc2Cl)c1 | 0.0786 µM | 6.44 µM | 10.5 µM | 
13 | C=CC(=O)Nc1cccc(Nc2nc(Nc3ccc(NS(=O)(=O)c4ccc(OC)cc4)cc3)ncc2[N+](=O)[O-])c1 | 0.0238 µM | > 40 µM | 18.7 µM | 
